Data published in ChEMBL document CHEMBL1667806, “Synthesis and evaluation of anti-tubercular activity of new dithiocarbamate sugar derivatives” (2011).
In brackets after ≈: the same amount, converted by molar mass.

Tests used:
[1] = tested on: Mycobacterium tuberculosis; experiment: Antimycobacterial activity against Mycobacterium bovis BCG carrying pMV261::ethR; type: functional; conditions: Mycobacterium tuberculosis variant bovis BCG
Method in brief: (§1)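 MIC by agar method on 7H11 supplemented with OADC. M. bovis BCG carried empty pMV261, or pMV261 overexpressing EthA or EthR from the constitutive hsp60 promoter. Results reported as MIC ranges in µg/ml.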

[2] = tested on: Mycobacterium tuberculosis; experiment: Antimycobacterial activity against Mycobacterium bovis BCG carrying pMV261::ethA; type: functional; conditions: Mycobacterium tuberculosis variant bovis BCG; method in brief: as §1
[3] = tested on: Mycobacterium tuberculosis; experiment: Antimycobacterial activity against Mycobacterium bovis BCG carrying pMV261; type: functional; conditions: Mycobacterium tuberculosis variant bovis BCG; method in brief: as §1
[4] = tested on: Mycobacterium tuberculosis; experiment: Antimycobacterial activity against Mycobacterium bovis BCG assessed as clolony forming unit at 125 ug/ml after 7 days in presence of sucrose; type: functional, variant bovis BCG
Method in brief: (§2)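 M. bovis BCG exposed to agent, with or without sucrose or 2.5% dextran, in log-phase and stationary-phase cultures. Bactericidal activity read as viable count (log CFU/ml) at day 7 and day 21. Values given as means ± SD.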

[5] = tested on: Mycobacterium tuberculosis; experiment: Antimycobacterial activity against Mycobacterium bovis BCG assessed as clolony forming unit at 125 ug/ml after 7 days; type: functional, variant bovis BCG; method in brief: as §2
[6] = tested on: Mycobacterium tuberculosis; experiment: Antimycobacterial activity against Mycobacterium bovis BCG assessed as clolony forming unit at 125 ug/ml after 21 days in presence of destrin; type: functional, variant bovis BCG; method in brief: as §2
[7] = tested on: Mycobacterium tuberculosis; experiment: Antimycobacterial activity against Mycobacterium bovis BCG assessed as clolony forming unit at 125 ug/ml after 21 days; type: functional, variant bovis BCG; method in brief: as §2
[8] = tested on: Mycobacterium tuberculosis; experiment: Antimycobacterial activity against Mycobacterium bovis BCG assessed as clolony forming unit at 125 ug/ml after 21 days in presence of sucrose; type: functional, variant bovis BCG; method in brief: as §2
[9] = tested on: Mycobacterium tuberculosis; experiment: Antimycobacterial activity against Mycobacterium bovis BCG assessed as clolony forming unit at 125 ug/ml after 7 days in presence of dextrin; type: functional, variant bovis BCG; method in brief: as §2
[10] = tested on: Mycobacterium tuberculosis; experiment: Antimycobacterial activity against Mycobacterium bovis BCG assessed as clolony forming unit at 4 ug/ml after 21 days in presence of destrin; type: functional, variant bovis BCG; method in brief: as §2
[11] = tested on: Mycobacterium tuberculosis; experiment: Antimycobacterial activity against Mycobacterium bovis BCG assessed as clolony forming unit at 4 ug/ml after 21 days; type: functional, variant bovis BCG; method in brief: as §2
[12] = tested on: Mycobacterium tuberculosis; experiment: Antimycobacterial activity against Mycobacterium bovis BCG assessed as clolony forming unit at 4 ug/ml after 21 days in presence of sucrose; type: functional, variant bovis BCG; method in brief: as §2
[13] = tested on: Mycobacterium tuberculosis; experiment: Antimycobacterial activity against Mycobacterium bovis BCG assessed as clolony forming unit at 4 ug/ml after 7 days in presence of sucrose; type: functional, variant bovis BCG; method in brief: as §2
[14] = tested on: Mycobacterium tuberculosis; experiment: Antimycobacterial activity against Mycobacterium bovis BCG assessed as clolony forming unit at 4 ug/ml after 7 days in presence of dextrin; type: functional, variant bovis BCG; method in brief: as §2
[15] = tested on: Mycobacterium tuberculosis; experiment: Antimycobacterial activity against Mycobacterium bovis BCG assessed as clolony forming unit at 4 ug/ml after 7 days; type: functional, variant bovis BCG; method in brief: as §2
[16] = tested on: Mycobacterium tuberculosis; experiment: Antimycobacterial activity against Mycobacterium bovis BCG assessed as clolony forming unit at 313 ug/ml after 21 days in presence of sucrose; type: functional, variant bovis BCG; method in brief: as §2
[17] = tested on: Mycobacterium tuberculosis; experiment: Antimycobacterial activity against Mycobacterium bovis BCG assessed as clolony forming unit at 313 ug/ml after 7 days in presence of dextrin; type: functional, variant bovis BCG; method in brief: as §2
[18] = tested on: Mycobacterium tuberculosis; experiment: Antimycobacterial activity against Mycobacterium bovis BCG assessed as clolony forming unit at 313 ug/ml after 7 days in presence of sucrose; type: functional, variant bovis BCG; method in brief: as §2
[19] = tested on: Mycobacterium tuberculosis; experiment: Antimycobacterial activity against Mycobacterium bovis BCG assessed as clolony forming unit at 313 ug/ml after 21 days; type: functional, variant bovis BCG; method in brief: as §2
[20] = tested on: Mycobacterium tuberculosis; experiment: Antimycobacterial activity against Mycobacterium bovis BCG assessed as clolony forming unit at 313 ug/ml after 7 days; type: functional, variant bovis BCG; method in brief: as §2
[21] = tested on: Mycobacterium tuberculosis; experiment: Antimycobacterial activity against Mycobacterium bovis BCG assessed as clolony forming unit at 313 ug/ml after 21 days in presence of destrin; type: functional, variant bovis BCG; method in brief: as §2

CCc1cc(C(N)=S)ccn1 [ETHIONAMIDE]
MIC [1]: 10 µg/mL (≈ 60.2 µM)
MIC [2]: 0.5 µg/mL (≈ 3.01 µM)
MIC [3]: 1 µg/mL (≈ 6.02 µM)

CC(=O)N[C@@H]1[C@@H](O)[C@H](O)[C@@H](CO)O[C@H]1SC(=S)N1CCCC1
log10CFU/ml [4]: 6.25
MIC [1]: 1 µg/mL (≈ 2.85 µM)
log10CFU/ml [5]: 4.55
log10CFU/ml [6]: 5.79
MIC [2]: 1 µg/mL (≈ 2.85 µM)
log10CFU/ml [7]: 4.43
log10CFU/ml [8]: 5.76
MIC [3]: 1 µg/mL (≈ 2.85 µM)
log10CFU/ml [9]: 6.07

N.S=C(S)N1CCCC1 [PYRROLIDINE DITHIOCARBAMIC ACID, AMMONIUM SALT]
MIC [1]: 0.25 µg/mL
log10CFU/ml [10]: 5.56
log10CFU/ml [11]: 4.41
log10CFU/ml [12]: 5.56
MIC [2]: 0.5 µg/mL
log10CFU/ml [13]: 6.05
log10CFU/ml [14]: 6.93
log10CFU/ml [15]: 4.65
MIC [3]: 0.5 µg/mL

CC(=O)N[C@@H]1[C@@H](O)[C@H](O)[C@@H](CO)O[C@H]1SC(=S)N(C)C
MIC [1]: 10 µg/mL (≈ 30.8 µM)
log10CFU/ml [16]: 5.78
log10CFU/ml [17]: 6.44
log10CFU/ml [18]: 6.41
MIC [2]: 10 µg/mL (≈ 30.8 µM)
log10CFU/ml [19]: 5.2
log10CFU/ml [20]: 5.91
log10CFU/ml [21]: 5.91
MIC [3]: 10 µg/mL (≈ 30.8 µM)
